Source: ChEMBL document CHEMBL1125736, “N-[(omega-amino-1-hydroxyalkyl)phenyl]methanesulfonamide derivatives with class III antiarrhythmic activity” (1991)

How the values were obtained:
Type in all cases: functional
[1] = species on record: Oryctolagus cuniculus; experiment: Tested for force of contraction measured in mg at a pacing rate of 2 Hz in vitro with rabbit heart tissue preparations.
In short: (§1)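 Isolated rabbit heart tissues, all from one heart, each its own baseline; 2 h equilibration, perfusate changed every 15 min, basal stimulation 2 Hz between measurements. Exposed to 10^-7, 10^-6 and 10^-5 M drug, 15 min each; values reported at 10^-5 M as percent change from baseline. Drug solutions prepared daily in glass-distilled water. Force and rate recorded on polygraph.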

[2] = species on record: Oryctolagus cuniculus; experiment: Tested for effective refractory period measured at a pacing rate of 3 Hz in vitro with rabbit heart tissue preparations.; parameters: unit: %; in short: as §1
[3] = species on record: Oryctolagus cuniculus; experiment: Tested for conduction time measured at a pacing rate of 3 Hz in vitro with rabbit heart tissue preparations.; in short: as §1
[4] = species on record: Oryctolagus cuniculus; experiment: Tested for rate automaticity measured in beats per minute from unpaced right atria of rabbit heart.; in short: as §1
[5] = species on record: Oryctolagus cuniculus; experiment: Tested for conduction time measured at a pacing rate of 1 Hz in vitro with rabbit heart tissue preparations.; in short: as §1
[6] = species on record: Oryctolagus cuniculus; experiment: Tested for effective refractory period measured at a pacing rate of 1 Hz in vitro with rabbit heart tissue preparations.; in short: as §1

Compound | FOC [1] | ERP3 [2] | CT3 [3] | Rate [4] | CT1 [5] | ERP1 [6]
CCCCCCCCCCN(CC)CCCC(O)c1ccc(NS(C)(=O)=O)cc1 (configuration not stated) | -23.1 | 16.1 | 74.3 | -11 | 63.2 | 11.8
CCCCCCCN(CC)CC(O)c1ccc(NS(C)(=O)=O)cc1 (configuration not stated) | -7 | 26.2 |  | -38 | 10.2 | 22.9
CCCCCCCN(CC)CCCC(O)c1cccc(NS(C)(=O)=O)c1 (configuration not stated) | -15 | 19 | 54 | -16 | 21.3 | 25.2
CCCCCCN(CC)CCCC(O)c1ccc(NS(C)(=O)=O)cc1 (configuration not stated) | -10.9 | 7.8 | 0 | -16 | -6.5 | 12.1
CS(=O)(=O)Nc1ccc(C(O)CCCN2CCCCCCC2)cc1 (configuration not stated) | -5.6 | 23.5 | -4.7 | -10 | -4.5 | 21.4
CCCCCCCN(CC)CCCC(=O)c1ccc(NS(C)(=O)=O)cc1 | -6.7 | 9.4 | 0.6 | -21 | -2.7 | 6.6
CCCCCCCCN(CC)CCCC(O)c1ccc(NS(C)(=O)=O)cc1 (configuration not stated) | 0.7 | 4.3 | 29.8 | -28 | 17.3 | 5.3
CCCCCCCN(C)CCCC(O)c1ccc(NS(C)(=O)=O)cc1 (configuration not stated) | 8.5 | 17.2 | 70 | -34 | 13 | 16.5
